Experimental data from different studies.
Compare with care: the assays were run in different laboratories.
Organism: Micrococcus luteus
Effect on: microbial growth

SMILES	method	strain	time	MIC
C/C=C(\C)c1cc(OC(=O)c2c(C)c(Cl)c(O)c(Cl)c2O)c(C)c(O)c1C(=O)O	broth dilution	ML01		64 µg/mL
CN(C)[C@@H]1C(O)=C(C(N)=O)C(=O)[C@@]2(O)C(O)=C3C(=O)c4c(O)cccc4[C@@](C)(O)[C@H]3C[C@@H]12				2 µg/mL
O=C(O)CN1C(=O)/C(=C/c2ccc(-c3ccc(N(c4ccccc4)c4ccccc4)cc3)cc2)SC1=S	broth dilution	ATCC10240		0.98 µg/mL
C/C=C(\C)c1cc(O)c(C)c(OC(=O)c2c(C)cc(O)c(Cl)c2O)c1	broth dilution	ML01		4 µg/mL
CC1=NN(CNc2ccccn2)C(=O)C1=NNn1c(-c2ccccc2)nc2ccccc2c1=O	broth dilution		24 h	110 µM
CC1(C)S[C@@H]2[C@H](NC(=O)[C@H](N)c3ccccc3)C(=O)N2[C@H]1C(=O)O	broth dilution	ML01		0.13 µg/mL
O=C1NC(=S)N/C1=C\c1ccc(-c2ccc(N(c3ccccc3)c3ccccc3)cc2)c2ccccc12	broth dilution	ATCC10240		> 1000 µg/mL
CC1=NN(CNC(=O)c2ccccn2)C(=O)C1=NNn1c(-c2ccccc2)nc2ccccc2c1=O	broth dilution		24 h	52 µM
O=C1NC(=S)S/C1=C\c1ccc(-c2ccc(N(c3ccccc3)c3ccccc3)cc2)cc1	broth dilution	ATCC10240		31.1 µg/mL
CC(=O)NCN1N=C(C)C(=NNn2c(-c3ccccc3)nc3ccccc3c2=O)C1=O	broth dilution		24 h	59.9 µM
